Shown are actives, neighbours in structure and some others; about 2.3% of the full set was active somewhere.
Arrestin-AP2 inh = inhibitors of human beta-arrestin and AP2 interaction; inhibition, % at 10 µM; FITC-arrestin peptide / GST-AP2 beads, flow cytometry; AP2 beta2 appendage carries R879A mutation; 340,000 compounds, 0.31% hits;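 active = inhibition above a set limit, near 3 SD of compounds lacking own fluorescence, cut at about 54% in these data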;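 note: plate controls were DMSO wells for no effect and 5 µM unlabelled arrestin peptide for full effect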
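System: GST-AP2 R879A bound to glutathione beads, E. coli-expressed. Also added: 50 nM FITC-arrestin peptide. Schedule: compound with beads 12 min RT, then probe 1 h RT. Signal: bead flow cytometry, FITC channel. Read-out basis: percent response.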
PAX8 reporter = PAX8 transcriptional activity inhibition; inhibition, % at 12.6 µM; RMG-I TPO-luciferase reporter, SteadyGlo, 24 h; 360,000 compounds, 1.2% hits;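 active = mean replicate inhibition at least 60% with every replicate also reaching 60%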;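 note: luciferase light reporting Pax8 driven TPO promoter activity; plate controls were median of neutral control wells for no effect and mitoxantrone controls for full effect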
Glyco luc inh = N-linked glycosylation inhibition | D54 ERlucT glycosylation luciferase reporter, 24 h; percent of 100 nM tunicamycin response | reporter increase, % at 12.5 µM | 360,000 compounds, 0.23% hits | AID 588692;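 active = mean luciferase reporter signal, scaled so untreated is 0 and the glycosylation-blocking control 100, at or above a set limit in every replicate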;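 note: luciferase carries N-glycosylation sites so blocking glycosylation raises the light; 0% = median of neutral control wells and 100% = median of 100 nM tunicamycin wells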
Rtt109 Vps75 = blocks Candida albicans Rtt109/Vps75 acetyltransferase activity | Q5AAJ8 | purified Rtt109/Vps75, ThioGlo CoA-SH fluorescence, 4 h | inhibition, % at 34.9 µM | 330,000 compounds, 0.16% hits | AID 540336;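 active = inhibition of at least 50% in every replicate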
PfHsp90 yeast 2 = reduces growth (ATP signal) of yeast expressing P. falciparum Hsp90 | S. cerevisiae expressing PfHsp90, BacTiter-Glo ATP, 48 h; yeast lacking PDR1 and PDR3 efflux regulators | inhibition, % at 9.4 µM | 310,000 compounds, 0.32% hits;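 active = every replicate shows inhibition above about 80%, whatever the replicate mean, limit read from the data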;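 note: 0% = DMSO neutral controls and 100% = 20 µM radicicol positive controls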
Env fusion inh = blocks HIV Env-driven cell-cell fusion | HeLa-JRFL Env/CEM21 cell fusion, luciferase | inhibition, % at 12.3 µM | 360,000 compounds, 1.1% hits;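 active = mean replicate inhibition score of at least 50 and every replicate individually at or above 50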;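 note: 0% = plate neutral controls and 100% = maraviroc near 300 nM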
Arr-AP2 CP1 = blocks beta-arrestin peptide binding to human AP2; shares compounds with Arrestin-AP2 inh; inhibition, % at 10 µM; AID 504908; GST-AP2 beads, FITC arrestin peptide binding, flow cytometry; GST-fused beta2-adaptin appendage, R879A mutant; 1,300 compounds, 2% hits;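 active = inhibition above a set limit, roughly 3 SD of non-fluorescent compound noise, cut at about 38% in these data; inactive = inhibition at or below that limit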;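 note: loss of bead fluorescence from 50 nM FITC arrestin peptide bound to appendage; 0% = negative control wells and 100% = excess unlabelled arrestin peptide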
Target sequence (P63010 whole entry, looked up, the tested form may be a part, one chain of several): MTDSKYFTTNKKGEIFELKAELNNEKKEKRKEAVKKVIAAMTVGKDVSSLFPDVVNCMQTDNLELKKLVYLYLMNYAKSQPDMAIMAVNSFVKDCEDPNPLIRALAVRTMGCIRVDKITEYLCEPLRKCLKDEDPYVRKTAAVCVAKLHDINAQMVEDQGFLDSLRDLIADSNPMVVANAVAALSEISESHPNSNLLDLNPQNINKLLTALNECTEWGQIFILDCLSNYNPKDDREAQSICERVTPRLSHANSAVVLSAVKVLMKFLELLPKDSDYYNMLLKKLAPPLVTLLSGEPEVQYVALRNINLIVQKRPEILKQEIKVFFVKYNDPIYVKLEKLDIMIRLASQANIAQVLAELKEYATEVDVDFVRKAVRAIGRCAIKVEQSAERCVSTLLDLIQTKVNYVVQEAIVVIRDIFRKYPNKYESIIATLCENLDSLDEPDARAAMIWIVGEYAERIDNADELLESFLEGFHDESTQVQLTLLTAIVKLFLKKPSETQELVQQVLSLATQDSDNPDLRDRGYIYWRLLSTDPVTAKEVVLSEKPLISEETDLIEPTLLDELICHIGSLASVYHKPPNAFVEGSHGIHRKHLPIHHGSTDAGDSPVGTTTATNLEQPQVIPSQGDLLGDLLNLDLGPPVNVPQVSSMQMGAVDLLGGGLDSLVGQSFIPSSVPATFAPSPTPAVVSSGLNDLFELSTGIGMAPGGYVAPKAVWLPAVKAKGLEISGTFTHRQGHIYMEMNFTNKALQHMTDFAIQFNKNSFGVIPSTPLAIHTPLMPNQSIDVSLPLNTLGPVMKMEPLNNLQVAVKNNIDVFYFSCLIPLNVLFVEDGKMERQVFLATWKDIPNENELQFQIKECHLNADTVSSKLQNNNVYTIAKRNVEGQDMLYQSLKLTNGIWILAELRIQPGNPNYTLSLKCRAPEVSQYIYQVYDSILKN
GST GSH counter = counter-screen for beta-arrestin AP2 inhibitors: GST-GSH bead binding. shares compounds with Arrestin-AP2 inh. 1,300 compounds, 2% hits. GST-fluorescein binding to GSH beads, fluorescence. inhibition, % at 10 µM;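 active = inhibition above 50%, about 3 SD of the inhibition seen with non-fluorescent compounds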;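 note: fluorescein maleimide labelled GST captured on 4 micron glutathione beads; higher means more loss of bead fluorescence from quenching or blocked binding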
Starred values were filed as active, the others as inactive; · = no result given; [ ] = dose if it differs, or a comment.

SMILES | Arrestin-AP2 inh | PAX8 reporter | Glyco luc inh | Rtt109 Vps75 | PfHsp90 yeast 2 | Env fusion inh | Arr-AP2 CP1 | GST GSH counter
CCCC(=O)NC(c1ccc(N(C)C)cc1)c1c(O)ccc2ccccc12 (centres undefined) | 3 | 9 | -3 | 11 | 22 | -62 | · | ·
COc1ccc(CCNCC(O)Cn2c3ccccc3c3ccccc32)cc1OC (centres undefined) | 58* | 12 | -6 | 26 | 19 | -23 | 1 | 4
CCS(=O)(=O)N1CC(=O)N2[C@H](CO)[C@@H](c3ccc(-c4ccccc4F)cc3)[C@@H]2C1 | · | 11 | · | · | · | · | · | ·
O=C(C1CCCCC1)N1C[C@@H]2[C@H](c3ccccc31)[C@@H](CO)N2CC1CCOCC1 | · | 5 | · | · | · | · | · | ·
COc1cc(NC(=O)COc2ccccc2)c(OC)cc1NC(C)=O | 60* | -18 | 1 | 1 | 3 | 2 | -1 | -10
CCc1nnc2n1N=C(c1ccc(Br)cc1)CS2 | 12 | 8 | 3 | 1 | 16 | -3 | · | ·
COc1ccc(S(=O)(=O)N(C)C[C@H]2Oc3ccc(NS(=O)(=O)c4c(C)noc4C)cc3CC(=O)N([C@H](C)CO)C[C@@H]2C)cc1 | · | -4 | · | · | · | 8[16.7 µM] | · | ·
c1ccc2c(c1)CCCC2C1=NCCN1 (centres undefined) | 5 | 11 | 0 | 2 | -9 | 11 | · | ·
CCCS(=O)(=O)N1CCCC(C(=O)NCC2CCCO2)C1 (centres undefined) | 80* | · | 1 | 2 | 10 | · | 3 | -3
O=C(c1ccncc1)N1C[C@H]2[C@@H](c3ccccc31)[C@@H](CO)N2C(=O)c1ccccn1 | · | 3 | · | · | · | · | · | ·
C[C@H]1CCCCO[C@@H](CN(C)C(=O)C2CCCCC2)[C@@H](C)CN([C@@H](C)CO)C(=O)c2cc(NC(=O)NC3CCCCC3)ccc2O1 | · | -6 | · | · | · | -39[16.7 µM] | · | ·
CCc1ccccc1NC(=O)CNC(=O)c1cn(Cc2ccccc2)nc1-c1cccnc1 | 64* | -10 | 4 | -7 | 13 | -23 | -4 | 3
Cc1ccc(NC(=O)N2CCCCCC2)cc1C | 63* | · | 1 | 21 | -23 | -37 | -14 | -4
Cc1cc(C(=O)Nc2cccc(S(=O)(=O)N3CCCCC3)c2)c2ccccc2n1 | -6 | 4 | -2 | -3 | -2 | 14 | -9 | -2
COc1ccc(CN2CCN(C(=O)c3ccc(S(=O)(=O)NCc4ccco4)cc3)CC2)cc1F | -6 | 20 | 4 | -9 | · | 16 | 0 | -10
